# Screening results from PubChem BioAssay.
# TRPML3 ag: human TRPML3 channel agonists, primary screen, cell-based, HEK293 TRPML3-YFP, Fluo-8 calcium fluorescence, 3 µM. Mucolipin-3 (Homo sapiens), Q8TDD5. 100% = the carbachol control signal. activation, % at 3 µM. 220,000 compounds, 0.29% hits. AID 1448, 2008;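 active = activation above its plate's cutoff, the mean activation of the plate's test wells plus 3 SD, cut at about 12% in these data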;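 note: 0% = DMSO only wells and 100% = carbachol wells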
# Target sequence (Q8TDD5 whole entry, looked up): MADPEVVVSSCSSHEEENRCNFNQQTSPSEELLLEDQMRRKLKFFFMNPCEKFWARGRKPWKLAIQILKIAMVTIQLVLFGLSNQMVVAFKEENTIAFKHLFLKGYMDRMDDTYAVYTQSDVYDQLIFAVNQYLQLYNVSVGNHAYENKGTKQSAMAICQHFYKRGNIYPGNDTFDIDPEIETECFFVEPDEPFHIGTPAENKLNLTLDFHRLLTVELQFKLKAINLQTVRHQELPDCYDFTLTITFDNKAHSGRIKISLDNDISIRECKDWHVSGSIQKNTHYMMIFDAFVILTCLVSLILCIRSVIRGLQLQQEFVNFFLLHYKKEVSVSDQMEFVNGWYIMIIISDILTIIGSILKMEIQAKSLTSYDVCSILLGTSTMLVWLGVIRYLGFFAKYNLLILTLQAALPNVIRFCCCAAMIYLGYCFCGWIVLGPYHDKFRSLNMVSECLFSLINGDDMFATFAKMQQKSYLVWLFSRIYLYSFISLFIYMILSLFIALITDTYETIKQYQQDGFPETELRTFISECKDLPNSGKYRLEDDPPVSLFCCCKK
#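 Test system – HEK293 line with stable expression of human TRPML3-YFP channel · Control set – carbachol 87 µM final as high control (100%), DMSO as low control (0%) · Signal – Fluo-8 calcium dye fluorescence, ex 470-495, em 515-575 nm · Incubation – 1-h 37 °C dye load, 5-s basal, 120-s post-compound reads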
# CRFR2-BP antag: antagonists of CRF-BP/CRF-R2 complex, primary screen, cell-based, HEK293, calcium dye fluorescence, uHTS; CRF-induced calcium fluorescence; inhibition, % at 11.8 µM; 350,000 compounds, 0.59% hits; AID 588475, 2011;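 active = inhibition of the ligand-induced calcium signal above about 50% at the single tested concentration, limit read from the data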
# CRFBP-R2 agonist: agonists of CRF-BP/CRF-R2 complex, primary screen, cell-based, HEK293, calcium dye fluorescence, uHTS; calcium dye fluorescence (FLIPR); percent of saturating CRF peptide response; activation, % at 13.2 µM; 350,000 compounds, 0.46% hits; AID 588473, 2011;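 active = activation of at least 50%, plus an integration ratio under a set limit after plate pattern correction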;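 note: plate controls were neutral control wells without compound for no effect and CRF at EC100 for full effect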
# GPR7 antag: GPR7 receptor antagonists, primary screen, cell-based, fluorescence, single concentration. Neuropeptides B/W receptor type 1 (Homo sapiens), P48145. GPR7-expressing cells, fluorescence antagonist assay. inhibition, % at 4.4 µM. 290,000 compounds, 1.1% hits. AID 1861, 2009; in the data active = inhibition above about 16%, passing the limit was not always enough;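 note: cells stimulated with the agonist NPW; 0% = agonist with vehicle and 100% = vehicle without agonist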
# zfTRPN1 agonist: zebrafish TRPN1 channel agonists, primary screen, cell-based, HEK293, calcium fluorescence; HEK293 zebrafish TRPN1-YFP, Fluo-8 calcium fluorescence; 100% = response to 87 µM carbachol; activation, % at 3 µM; 220,000 compounds, 0.18% hits; transient receptor potential cation channel N1 (TRPN1/NompC), Danio rerio; AID 1424, 2008;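 active = activation above its plate's cutoff, the mean activation of test wells on that plate plus 3 SD, cut at about 19% in these data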;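 note: 0% = DMSO alone and 100% = 87 µM carbachol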
#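 Material: zebrafish TRPN1-YFP in HEK293 cells. Doses: one dose of 3 µM, 0.3% DMSO. Incubation: dye 1 h 37 °C plus 30 min RT. Measured by: intracellular calcium fluorescence with Fluo-8.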
# GPR7 antag conf: GPR7 receptor antagonists, confirmation, cell-based, fluorescence, single concentration | shares compounds with GPR7 antag | GPR7-expressing cells, calcium fluorescence antagonist mode | inhibition, % at 4.4 µM | 2,400 compounds, 52% hits; in the data active = inhibition above about 24%;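 note: stimulated with the GPR7 agonist NPW; 0% = agonist plus vehicle and 100% = vehicle alone without agonist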
# MCHR1 antag: MCHR1 antagonists in cells, counter-screen for GPR7 antagonist project, cell-based, fluorescence, human | shares compounds with GPR7 antag | MCHR1-expressing cells, fluorescence antagonist assay | inhibition, % at 4.4 µM | 2,400 compounds, 62% hits; in the data active = inhibition above about 22%;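 note: 0% = vehicle with agonist and 100% = vehicle without agonist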
# Active calls of the source: *; nt = not tested or not shown. Shown are actives, neighbours in structure and some others; about 2% of the full set was active somewhere.
SMILES,TRPML3 ag,CRFR2-BP antag,CRFBP-R2 agonist,GPR7 antag,zfTRPN1 agonist,GPR7 antag conf,MCHR1 antag
Cc1cc(NC(=O)CN2C(=O)NC(C)(c3ccc(OC(F)F)cc3)C2=O)no1 (configuration not stated),7.3,-67.5,78.3*,50.2*,14.6,51.2*,47.8*
COc1ccc(C(=O)OCc2ccccc2C#N)cc1S(=O)(=O)N1CCOCC1,nt,7.7,1.3,nt,nt,nt,nt
CC1(c2ccc(OC(F)F)cc2)NC(=O)N(CC(=O)Nc2ccc(OC(F)F)cc2)C1=O (configuration not stated),nt,-39.0,47.2,86.4*,nt,88.3*,86.5*
Cc1ccc(-c2cc(C(=O)N/N=C/c3c[nH]c4ccccc34)[nH]n2)cc1,0.1,-15.8,1.0,33.5*,0.4,18.1,35.0*
Cc1cccc(-c2c3c(nc4c2c(=O)n(C)c(=O)n4C)-c2ccccc2C3O)c1 (configuration not stated),nt,0.5,0.5,nt,nt,nt,nt
CN(C)CCCN(C(=O)/C=C/c1cccs1)c1nc2ccc(F)cc2s1,1.7,-17.2,6.5,29.4*,1.8,44.7*,28.4*
Cc1ccc(C2C(C#N)=C(N)SC(N)=C2C#N)cc1,1.0,-12.2,39.5,-11.3,3.3,nt,nt
COc1cc(CNC2CCCC2)cc(Cl)c1OCc1ccc(F)cc1,1.1,-55.5,-0.4,25.9*,1.4,24.8*,22.4*
CC(C)(C)N(NC(=O)c1ccccc1)C(=O)c1cccc(C(=O)N(NC(=O)c2ccccc2)C(C)(C)C)c1,-0.1,25.0,-1.9,41.9*,-0.5,31.2*,22.9*
CCOc1cc(-n2cnnn2)c(OCC)cc1NC(=O)c1cc2ccc(N(CC)CC)cc2oc1=O,-0.3,nt,nt,-6.9,0.7,nt,nt
N#Cc1ccc(C(=O)N(Cc2ccco2)c2c(N)n(Cc3ccccc3)c(=O)[nH]c2=O)cc1,nt,-2.7,-0.2,nt,nt,nt,nt
Clc1ccc(-c2c[n+](Cc3ccc(Cl)cc3Cl)c3n2CCCCC3)cc1,-0.5,5.8,-1.8,23.3*,-1.7,26.5*,27.2*
O=C(OCc1ccccc1)C1=NNC2C(=O)N(c3ccccc3)C(=O)C12 (configuration not stated),-0.1,-1.3,0.2,22.8*,0.5,-2.1,-5.8
CN(C)S(=O)(=O)c1cccc(NC(=O)CN2C(=O)NC3(CCc4ccccc4C3)C2=O)c1 (configuration not stated),nt,-6.7,-0.5,-0.4,nt,nt,nt
Cn1nc([N+](=O)[O-])c(C(C#N)c2ccccn2)c(Cl)c1=O (configuration not stated),1.6,2.9,-2.3,-13.7,1.1,nt,nt
CCc1nccn1S(=O)(=O)c1cc(OC)ccc1OC,nt,18.2,0.8,-9.3,nt,nt,nt
COc1ncnc2c1ncn2CCCNCc1ccco1,nt,5.4,-1.3,nt,nt,nt,nt
CCOC(=O)c1ccc(NC(=O)Nc2ccc(F)cc2)cc1,10.2,12.4,25.8,23.1*,20.9*,47.1*,55.5*
S=C(NCCN1CCCCC1)Nc1ccc(Br)cc1,0.5,4.7,-0.7,37.7*,-1.4,9.1,12.8
COc1ccccc1OC(C)C(=O)N1CCC(Cc2ccccc2)CC1 (configuration not stated),nt,2.9,-1.9,4.5,nt,nt,nt
CCC(C)(C)NC(=O)C(c1ccccc1Cl)N(Cc1cccnc1)C(=O)CCC(=O)Nc1cc(C)on1 (configuration not stated),nt,-0.1,0.7,-7.0,nt,nt,nt
O=C(CC1Sc2ccccc2NC1=O)Nc1cccc(C(=O)O)c1 (configuration not stated),0.5,11.4,-0.3,21.0*,-2.1,-10.6,4.6
CCOc1ccc(Br)cc1CC(=O)O,0.2,1.5,0.7,17.8,0.6,nt,nt
Cc1ccc(-c2noc(=O)n2CC(=O)Nc2ccc(S(=O)(=O)NC3CC3)cc2)cc1,1.6,-42.4,25.7,23.5*,0.4,46.9*,30.2*
O=C(NCCN1CCOCC1)C1CC(=O)N(c2ccc(Cl)cc2)C1 (configuration not stated),nt,16.7,-1.4,-8.3,nt,nt,nt
SMILES,TRPML3 ag,CRFR2-BP antag,CRFBP-R2 agonist,GPR7 antag,zfTRPN1 agonist,GPR7 antag conf,MCHR1 antag
CC(C)C[C@H]1CN=C(Nc2ccccc2)N1CCCC1CCCCC1,nt,-10.5,3.1,55.4*,nt,53.4*,38.6*
CCOC(=O)C1=CN(Cc2ccco2)S(=O)(=O)NC1c1ccc(Br)cc1F (configuration not stated),nt,-5.9,-1.1,nt,nt,nt,nt
CCN(CC)c1ccc2cc(C(N)=O)c(=O)oc2c1,-0.2,-46.2,41.3,-8.6,1.0,nt,nt
COc1ccc([C@H]2CC(=O)C=C(c3ccc(Cl)c(C(F)(F)F)c3)C2)cc1OC,nt,-3.6,-0.6,nt,nt,nt,nt
Cc1ccc(CNS(=O)(=O)c2c(C)[nH]c(C)c2C(=O)N2CCCCC2)o1,nt,-1.8,-1.9,-13.5,nt,nt,nt
Cc1cccc(-c2nc(=S)c3c(n2Cc2ccco2)CCCC3)c1,-0.5,-47.3,0.6,28.2*,-1.7,21.7,11.8
CN(C)CCCN(C(=O)CCc1ccccc1)c1nc2ccc(Cl)cc2s1,2.5,-65.2,33.6,22.7*,0.6,73.4*,85.0*
CSc1cccc(NC(=O)CN(C2CCCCC2)S(C)(=O)=O)c1,0.6,-12.5,-0.4,28.2*,0.3,8.9,15.0
CC(C)CC(=O)c1c(O)c(C=O)c(O)c2c1O[C@@]1(C)[C@@H](C2)C[C@H]2C[C@@H]1C2(C)C,nt,1.5,2.7,nt,nt,nt,nt
CC(C)CCNC(=O)C(c1ccco1)N(Cc1cccs1)C(=O)Cn1nnc2ccccc21 (configuration not stated),-0.8,-21.3,-1.9,33.1*,-0.7,10.8,9.8
Cc1c(C=NNC(=O)c2ccc(Br)cc2)c2ccccn2c1C(=O)c1ccncc1,nt,3.9,0.8,nt,nt,nt,nt
COC(=O)/C(=C/c1ccco1)NC(=O)c1ccco1,0.3,4.3,-1.8,99.7*,0.2,0.4,7.5
O=C(O)C(c1ccccc1)C1CCCCC1O (configuration not stated),nt,-13.6,-0.3,nt,nt,nt,nt
CC(C)(C)C(=O)NC1(C(F)(F)F)NC(=O)N(Cc2ccccc2)C1=O (configuration not stated),0.1,0.6,1.2,24.9*,-1.5,-0.4,9.0
CCCCNCC(O)(c1ccc(Cl)cc1)c1ccc(Cl)cc1,2.0,-94.5,42.5,27.3*,4.4,55.2*,64.5*
